Results collected from several papers.
Protocols differ between the studies behind these lines.
Target: Mitogen-activated protein kinase kinase kinase 5 (MAP3K5, Homo sapiens, UniProt Q99683)
One construct used (Q99683 1-1374): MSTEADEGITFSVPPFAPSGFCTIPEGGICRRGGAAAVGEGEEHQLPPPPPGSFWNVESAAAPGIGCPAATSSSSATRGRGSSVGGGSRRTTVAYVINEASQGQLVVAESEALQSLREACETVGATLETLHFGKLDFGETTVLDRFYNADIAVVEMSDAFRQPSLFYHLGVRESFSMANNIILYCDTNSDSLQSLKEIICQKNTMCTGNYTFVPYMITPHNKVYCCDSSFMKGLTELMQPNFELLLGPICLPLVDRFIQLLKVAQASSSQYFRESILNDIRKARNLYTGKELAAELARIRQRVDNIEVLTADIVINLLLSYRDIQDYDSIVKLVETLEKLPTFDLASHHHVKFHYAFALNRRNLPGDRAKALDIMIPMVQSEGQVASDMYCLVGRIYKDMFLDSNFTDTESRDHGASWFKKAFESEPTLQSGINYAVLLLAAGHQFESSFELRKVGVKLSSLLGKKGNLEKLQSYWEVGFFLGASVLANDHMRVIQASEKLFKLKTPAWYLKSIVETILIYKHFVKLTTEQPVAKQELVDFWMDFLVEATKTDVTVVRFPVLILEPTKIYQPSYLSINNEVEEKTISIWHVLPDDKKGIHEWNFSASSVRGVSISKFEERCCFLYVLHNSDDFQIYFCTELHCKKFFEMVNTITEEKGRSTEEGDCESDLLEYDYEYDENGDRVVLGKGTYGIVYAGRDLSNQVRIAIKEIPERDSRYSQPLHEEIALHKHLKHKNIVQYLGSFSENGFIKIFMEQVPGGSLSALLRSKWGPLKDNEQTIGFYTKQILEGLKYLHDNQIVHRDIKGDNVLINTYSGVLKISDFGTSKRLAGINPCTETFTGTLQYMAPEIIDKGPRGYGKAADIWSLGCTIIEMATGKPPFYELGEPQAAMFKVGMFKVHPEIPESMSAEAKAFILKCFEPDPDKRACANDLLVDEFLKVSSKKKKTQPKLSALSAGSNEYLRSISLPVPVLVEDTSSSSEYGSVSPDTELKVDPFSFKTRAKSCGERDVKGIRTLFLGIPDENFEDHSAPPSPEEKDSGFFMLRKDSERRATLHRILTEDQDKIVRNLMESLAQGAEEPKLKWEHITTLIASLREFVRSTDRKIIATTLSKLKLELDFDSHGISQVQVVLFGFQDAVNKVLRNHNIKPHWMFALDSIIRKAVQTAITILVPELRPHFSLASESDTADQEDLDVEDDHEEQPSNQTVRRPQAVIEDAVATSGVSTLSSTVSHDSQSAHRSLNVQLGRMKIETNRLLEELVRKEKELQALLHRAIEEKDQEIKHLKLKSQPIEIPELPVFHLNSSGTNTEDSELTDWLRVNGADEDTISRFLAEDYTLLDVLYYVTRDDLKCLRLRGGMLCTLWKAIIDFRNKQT

| Compound | assay | conditions | remaining binding |
| --- | --- | --- | --- |
| O=C(Nc1ccc(Oc2ccc(F)cc2)cc1)N1CCc2ncccc2[C@H]1c1ccc(F)cc1 | cell-free assay, competition with immobilised ligand | 1 µM | 87% |
| CNC(=O)[C@@H]1CC[C@@H](n2c(-c3ccc4cnccc4c3)nc3ccc(C(=O)NCc4cccc(C(N)=O)c4)cc32)C1 | binding, competition with immobilised ligand | 1 µM | 92% |
| Cc1cc(C)c(-n2ccn3nc(-c4cccnc4)cc23)cc1NC(=O)c1cc(C#N)cc(S(F)(F)(F)(F)F)c1 | cell-free assay, competition with immobilised ligand | 0.1 µM | 100% |
| Nc1ncc2c(n1)-c1c([nH]c3ccc(C#CC4CC4)cc13)CCCC2 | binding, competition with immobilised ligand | 1 µM | 100% |
| COc1cnc(Nc2cccc(S(N)(=O)=O)c2)nc1N1CCN(c2ccccc2)CC1 | binding, competition with immobilised ligand | 1 µM | 100% |
| C[C@H]1CCN(c2nccc(-c3cnn4ncccc34)n2)C1 | binding | 1 µM | 100% |
| O=C(c1ccc(Nc2ncc(Cl)c(-c3cc4ccccc4s3)n2)cc1)N1CCC(N2CCCC2)CC1 | binding, competition with immobilised ligand | 1 µM | 100% |
| N[C@H]1CCN(c2nccc(-c3cnn4ncccc34)n2)C1 | binding | 1 µM | 99% |
| CCN1CCN(Cc2ccc(C(=O)Nc3ccc(C)c(Oc4ccc5c(c4)CC(=O)N5)c3)cc2C(F)(F)F)CC1 | binding, competition with immobilised ligand | 1 µM | 100% |
| O=C(O)[C@@H]1[C@@H](Cn2nnc3ccccc3c2=O)CC[C@H]1C(=O)c1ccc(OCCC2CCOCC2)cc1 | cell-free assay, competition with immobilised ligand | 1 µM | 94% |
| O=C(c1ccc(Nc2ncc(Cl)c(-c3ccc(Cl)s3)n2)cc1)N1CCC(N2CCCC2)CC1 | binding, competition with immobilised ligand | 1 µM | 100% |
| c1cncc(-c2cccc(Nc3nccc(NC4CCCCC4)n3)c2)c1 | binding, competition with immobilised ligand | 10 µM | 100% |
| CN(CCCC(F)(F)F)c1nccc(-c2cnn3ncccc23)n1 | binding | 1 µM | 76% |
| CNC(=O)Nc1ccc2c(c1)CC[C@@]21OC(=O)N(CC(=O)N(Cc2ccc(F)cc2)[C@@H](C)C(F)(F)F)C1=O | cell-free assay, competition with immobilised ligand | 1 µM | 94% |
| CN(c1nccc(-c2cnn3ncccc23)n1)C1CC1 | binding | 1 µM | 100% |
| Cc1nc(N2CC[C@@H](O)C2)ncc1-c1cc(C(F)(F)F)cc2[nH]ncc12 | binding, competition with immobilised ligand | 1 µM | 100% |
| c1cnn2ncc(-c3ccnc(N4CCC45COC5)n3)c2c1 | binding | 1 µM | 100% |
| O=C(NCC1CCOCC1)c1n[nH]cc1NC(=O)c1c(F)cccc1F | binding, competition with immobilised ligand | 1 µM | 87% |
| CCCOc1ccc([C@@H]2[C@@H](C(=O)O)[C@H](c3ccc4c(c3)OCO4)CN2CC(=O)Nc2c(CC)cccc2CC)cc1 | cell-free assay, competition with immobilised ligand | 1 µM | 97% |
| Cc1cnn2ncc(-c3ccnc(N(C)C)n3)c2c1 | binding | 1 µM | 100% |
| O=C(NCCCN1CCOCC1)c1ccc(Nc2nccc(-c3cc4ccccc4s3)n2)cc1 | binding, competition with immobilised ligand | 1 µM | 100% |
